# Compounds with a hit are over-represented: about 0.98% of the library has one in this group of screens.
# S1P3 antagonist: antagonists of human S1P3 receptor; 170,000 tested, 0.27% active; Q99500; inhibition, % at 4.98 µM; CHO S1P3 NFAT-BLA reporter, FRET fluorescence, antagonist mode; AID 485;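 active = inhibition above the plate cutoff, the mean inhibition of test wells on that plate plus 3 SD, cut at about 28% in these data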;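 also: cells challenged with S1P at its EC80 of 0.8 µM; blue over green emission ratio from cleaved BLA substrate after 4 h stimulation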
# Target sequence (Q99500 whole entry, looked up): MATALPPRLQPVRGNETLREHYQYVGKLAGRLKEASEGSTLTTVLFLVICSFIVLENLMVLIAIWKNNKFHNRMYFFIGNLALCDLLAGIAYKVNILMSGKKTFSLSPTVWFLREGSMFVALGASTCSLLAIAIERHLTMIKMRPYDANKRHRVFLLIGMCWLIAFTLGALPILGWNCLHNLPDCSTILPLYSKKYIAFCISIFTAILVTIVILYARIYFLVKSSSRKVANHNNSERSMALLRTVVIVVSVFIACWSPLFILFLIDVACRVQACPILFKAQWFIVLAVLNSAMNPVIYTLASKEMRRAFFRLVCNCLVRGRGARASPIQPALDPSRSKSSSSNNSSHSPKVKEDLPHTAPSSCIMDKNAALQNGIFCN
# Yeast lifespan up: yeast lifespan extension. inhibition of the nicotinamide effect, % at 10 µM. S. cerevisiae growth with nicotinamide, OD615; deaD strain in restrictive glucose medium. AID 775. 130,000 tested, 0.68% active;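 active = inhibition above a set limit, placed 3 SD over the median of all compounds, cut at about 26% in these data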
#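 Test system: DeaD-strain S. cerevisiae / Buffer or medium: restrictive glucose medium / Also added: nicotinamide 1.5 mM / Doses: one concentration, 10 µM, DMSO 0.25% / Schedule: 48 h at 30 °C / Signal: OD615 measurement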
# Yeast growth inh: chemicals that inhibit yeast BB579 growth in restrictive medium (lifespan-shortening candidates); 140,000 tested, 0.51% active; inhibition, % at 10 µM; S. cerevisiae BB579 growth, OD615, 48 h; AID 804;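 active = inhibition above a set limit, 3 SD over the mean compound inhibition, cut at about 44% in these data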
#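 Test system: S. cerevisiae DeaD strain BB579 yeast; Medium: restrictive CSMM-D medium; Compound: one dose, 10 µM compound with 0.25% DMSO; Incubation: 4 h cell preincubation, 48 h compound exposure, 30 °C humidified; Signal: OD at 615 nm; Benchmarks: amphotericin B at 10 µg/mL as positive control.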
# A number is an active result; 0 = inactive; - = not tested or not shown.
SMILES,S1P3 antagonist,Yeast lifespan up,Yeast growth inh
Cc1cc(Nc2ccc(F)cc2F)n2ncnc2n1,0,0,0
CC(C)Sc1nc2ccccc2n1CC(=O)O,0,-,-
CC1CC(C)CN(C(=O)c2cccc(S(=O)(=O)Nc3cc(C(F)(F)F)ccc3Cl)c2)C1 (stereo unspecified),0,32,0
O=C1c2cccc3cccc(c23)C(=O)N1c1cccnc1,0,0,49
CCc1ccc(C(=O)NCc2cccs2)s1,0,0,0
Cc1cc(NS(=O)(=O)c2ccc(NS(=O)(=O)c3ccc(CC(C)C)cc3)cc2)nc(C)n1,0,-,-
Cc1c(NC(=O)c2cn3ccccc3n2)cccc1-n1cnnn1,0,-,-
c1ccc(-c2ccc(-c3ccccn3)s2)nc1,0,-,-
Cc1ccc(-c2nn(-c3ccccc3)cc2CO)o1,-,-,0
CCOC(=O)C(C)Oc1cccc2c(=O)n(CC(=O)NCCc3ccccc3)ccc12 (stereo unspecified),0,-,-
C=CCn1c(/N=C/c2ccc3c(c2)OCO3)nc2ccccc21,-,-,0
Fc1ccc(-c2csc(-c3ccncc3)n2)cc1,0,-,-
Cc1sc2ncnc(NC(C)C(=O)O)c2c1C (stereo unspecified),0,-,-
CCOC(=O)Nc1nnc(Cc2ccc(Cl)c(Cl)c2)s1,0,-,-
COc1ccc(CNn2c(-c3ccccc3F)nc3ccccc3c2=O)cc1OC,0,-,-
O=C(O)c1ccc2c3c(ncnc13)-c1ccccc1C2=O,0,0,96
O=C(O)c1cc(-c2ccc(/C=N/Nc3ccc(Cl)cc3)o2)ccc1Cl,-,0,95
O=C(NCCCn1ccnc1)/C(=C\c1cccs1)NC(=O)c1cccs1,0,-,-
Oc1ccc2ccccc2c1C=NCc1ccccc1,0,-,-
N/C(Cc1ccc(Cl)c(Cl)c1)=N\OC(=O)c1cccs1,-,0,66
COCc1c(C(N)=O)nnn1-c1nonc1N,0,0,0
C/C(=N\NC(=O)c1cc(C(C)(C)C)[nH]n1)C12CC3CC(CC(C3)C1)C2,0,-,-
COc1cccc(C(=O)N(c2ccc(C)cc2)C2C=CS(=O)(=O)C2)c1 (stereo unspecified),0,-,-
CC(C)C(NC(=O)c1ccc(C(C)(C)C)cc1)C(=O)OCC(=O)NC(=O)Cc1ccccc1 (stereo unspecified),0,0,0
O=C(O)c1cc2c(ccc3ccccc32)oc1=O,-,0,67
SMILES,S1P3 antagonist,Yeast lifespan up,Yeast growth inh
COc1ccc(C(=O)SC2=NCCS2)cc1,-,-,0
CC(C)CCn1c(=O)c(C(=O)N/N=C/c2cccc(F)c2)c(O)c2ccccc21,0,38,0
CCCOc1ccc(N2CC(C(=O)Nc3ccccc3C(=O)NCc3ccco3)CC2=O)cc1 (stereo unspecified),0,0,0
CSCCC(NS(=O)(=O)c1ccc(Cl)cc1)C(=O)OCC(=O)c1ccc(F)cc1 (stereo unspecified),0,36,0
Cc1ccc(/C(N)=N/OC(=O)c2ccc(C)cc2Cl)cc1,0,0,58
COC(=O)c1c(O)c2ccccc2[nH]c1=O,-,41,0
CC1CCCCN1S(=O)(=O)c1ccc(C(=O)Nc2ccccc2-c2nc3ccccc3[nH]2)cc1 (stereo unspecified),0,0,0
COc1ccc(C(=O)c2cc([N+](=O)[O-])ccc2N2CCOCC2)cc1,0,0,0
CN1C(=O)c2cccc3c(Cl)ccc(c23)C1=O,-,0,61
CCC(C)(C)n1nnnc1C(c1cc2cc(C)cc(C)c2[nH]c1=O)N1CCCC1 (stereo unspecified),0,0,0
O=C(CN1CCN(Cc2ccccc2)CC1)Nc1ccc(Cl)cn1,0,0,0
CC1=NN(Cc2ccccc2)C(=O)C1C(c1ccccc1)C(C#N)C#N (stereo unspecified),-,38,0
CCOC(=O)/C(=C/c1c(C)n(C)c2ccc([N+](=O)[O-])cc12)C(C)=O,0,0,0
COc1cccc(-c2cc(C(=O)Nc3ccn(Cc4ccc(C)cc4)n3)no2)c1,0,-,-
CC1CN(S(=O)(=O)c2ccc(C(=O)Nc3nnc(-c4ccccn4)o3)cc2)CC(C)O1 (stereo unspecified),0,-,-
Cc1cc(C)c(S(=O)(=O)c2ccccc2)c(OC(=O)c2cc(F)c(F)cc2Cl)n1,-,43,0
CN(C)S(=O)(=O)c1cccc(NC(=O)COC(=O)CNC(=O)c2cccc([N+](=O)[O-])c2)c1,0,-,-
CSc1ncc(Cl)c(C(=O)Nc2ccccc2Br)n1,0,-,-
OC1=C(O)c2nc3cc(F)ccc3nc21,0,-,-
COc1ccc(-n2c(SCC(=O)O)nc3sc4c(c3c2=O)CCC4)cc1,0,-,-
O=C(/C(=C/O)N=Nc1ccc(Cl)cc1)c1ccncc1,-,77,0
Cc1oc2nc(SCCCC(=O)NCCCO)nc(N)c2c1C,-,0,0
CC(C)C1C(c2ccccc2)N(C)C(c2ccccc2)CC1(O)c1ccccc1 (stereo unspecified),-,46,0

# Screening data deposited in PubChem BioAssay by several laboratories.
